How the values were obtained:
Rattus norvegicus [1] = assay: Gastric antisecretory activity in pylorus-ligated rat at a concentration of 50 mg/kg perorally, expressed as increase in mean pH.; assay type: functional; conditions: route oral
Procedure, shortened: (§1)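 Male Carworth Farms rats (270–360 g), fasted 18 h with water; compound in PEG 200 by gavage 1 h before pylorus ligation under ether. Killed 2 h after ligation; juice centrifuged, volume and pH measured, supernatant titrated with NaOH to pH 7.4, output = volume × titre. Mean of six to seven animals against controls.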

Rattus norvegicus [2] = assay: Gastric antisecretory activity in pylorus ligated rat at a concentration of 50 mg/kg perorally, expressed as % decrease in mean titratable acid output of gastric juice in treated vs. control groups.; assay type: functional; conditions: route oral; procedure, shortened: as §1
Rattus norvegicus [3] = assay: Gastric antisecretory activity in pylorus-ligated rat at a concentration of 50 mg/kg po, expressed as increase in mean pH; NS means no significant change.; assay type: functional, organism-based; parameters: dose 50 mg/kg; procedure, shortened: as §1
Rattus norvegicus [4] = assay: Gastric antisecretory activity in pylorus ligated rat at a concentration of 50 mg/kg po, expressed as % decrease in mean titratable acid output of gastric juice in treated vs. control groups; NS means no significant change.; assay type: functional, organism-based; parameters: dose 50 mg/kg; procedure, shortened: as §1
Rattus norvegicus [5] = assay: Gastric antisecretory activity, in pylorus ligated rat (PLR,50 mg/kg po), expressed as increase in mean pH; assay type: functional; procedure, shortened: as §1
Rattus norvegicus [6] = assay: Gastric antisecretory activity, in pylorus ligated rat (PLR,50 mg/kg po), expressed as % decrease in mean titratable acid output of gastric juice in treated vs. control groups; assay type: functional; procedure, shortened: as §1
Rattus norvegicus [7] = assay: Effect of peroral administration of compound on acid secretion inhibition in the PLR; NS means no significant dose response.; assay type: functional, organism-based
Procedure, shortened: (§2)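 Rats (male Carworth Farms, 270–360 g) fasted 18 h; compound in PEG 200 by gavage 1 h before pylorus ligation under ether, six per group. Gastric contents collected 2 h post-ligation; pH, volume, titre (NaOH to pH 7.4) measured, output = volume × titre.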

Rattus norvegicus [8] = assay: Effect of intraduodenal administration of compound on acid secretion inhibition in the PLR; Value ranges from 0.2-2.1; assay type: functional
Rattus norvegicus [9] = assay: Effect of intravenous administration of compound on acid secretion inhibition in the PLR; Value ranges from 1.8-5.9; assay type: functional
Procedure, shortened: (§3)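 Male Carworth Farms rats (270–360 g), fasted 18 h, pylorus ligated under ether; compound in PEG 200 given intravenously at ligation, six rats per group. Gastric contents taken 2 h after ligation, centrifuged, titrated with NaOH to pH 7.4; output = volume × titre.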

Rattus norvegicus [10] = assay: Effect of peroral administration of compound on acid secretion inhibition in the PLR; Value ranges from 4.3-16.3; assay type: functional; procedure, shortened: as §2
Rattus norvegicus [11] = assay: Effect of intraduodenal administration of compound on acid secretion inhibition in the PLR; Value ranges from 0.3-2.9; assay type: functional
Rattus norvegicus [12] = assay: Effect of intravenous administration of compound on acid secretion inhibition in the PLR; Value ranges from 4.0-19.3; assay type: functional; procedure, shortened: as §3
Rattus norvegicus [13] = assay: Gastric antisecretory activity in pylorus-ligated rat at a concentration of 50 mg/kg po, expressed as increase in mean pH; NS means no significant change; assay type: functional, organism-based; parameters: dose 50 mg/kg; procedure, shortened: as §1
Rattus norvegicus [14] = assay: Effect of peroral administration of compound on acid secretion inhibition in the PLR; Value ranges from 2.6-8.5; assay type: functional; procedure, shortened: as §2
Rattus norvegicus [15] = assay: Effect of peroral administration of compound on acid secretion inhibition in the PLR;Value ranges from 3.6-12.2; assay type: functional; procedure, shortened: as §2

Compound	Delta pH (Rattus norvegicus [1])	Delta TAO (Rattus norvegicus [2])	other results
CC(CCCc1ccccn1)NC1c2ccccc2Oc2ccccc21 (stereo not given)	6.1	100	
O=C(NC1c2ccccc2Oc2ccccc21)OCc1ccccc1			Delta pH (Rattus norvegicus [3]): Not significant; Delta TAO (Rattus norvegicus [4]): Not significant
NC(=O)N(O)C1c2ccccc2Oc2ccccc21			Delta pH (Rattus norvegicus [5]): 1.9; Delta TAO (Rattus norvegicus [6]): 88
O=CNNC1c2ccccc2Oc2ccccc21			Delta pH (Rattus norvegicus [5]): 2; Delta TAO (Rattus norvegicus [6]): 80
CCN1CCCC(N(C)C2c3ccccc3Oc3ccccc32)C1 (stereo not given)	5.1	98	
CN(C)C1CCCN(C2c3ccccc3Oc3ccccc32)C1 (stereo not given)	3.1	80	ED50 (Rattus norvegicus [7]): Not significant; ED50 (Rattus norvegicus [8]): 0.9 mg/kg; ED50 (Rattus norvegicus [9]): 3.2 mg/kg; ED50 (Rattus norvegicus [10]): 8.9 mg/kg; ED50 (Rattus norvegicus [11]): 1.2 mg/kg; ED50 (Rattus norvegicus [12]): 6.3 mg/kg
O=C(NC1c2ccccc2Oc2ccccc21)c1ccccc1O			Delta pH (Rattus norvegicus [3]): Not significant; Delta TAO (Rattus norvegicus [4]): Not significant
c1ccc(CNC2c3ccccc3Oc3ccccc32)nc1	4.8	96	
NS(=O)(=O)NC1c2ccccc2Oc2ccccc21	2	87	
NC1c2ccccc2Oc2ccccc21	4.5	93	
CN1CCC(NC2c3ccccc3Oc3ccccc32)CC1	6.4	99	
c1ccc2c(c1)Oc1ccccc1C2NCc1ccncc1	3.6	77	
c1ccc(CNC2c3ccccc3Oc3ccccc32)cc1	1.9	69	
c1ccc(NNC2c3ccccc3Oc3ccccc32)nc1	1.4	73	
c1cncc(NC2c3ccccc3Oc3ccccc32)c1			Delta pH (Rattus norvegicus [13]): Not significant; Delta TAO (Rattus norvegicus [4]): Not significant
c1cncc(C2CCCN2C2c3ccccc3Oc3ccccc32)c1 (stereo not given)	1.8	65	
c1ccc2c(c1)Oc1ccccc1C2NCC1CCCCO1 (stereo not given)	3.6	87	
O=S1(=O)CCC(NC2c3ccccc3Oc3ccccc32)C1 (stereo not given)	1.5	57	
O=S(=O)(NC1c2ccccc2Oc2ccccc21)c1ccccc1			Delta pH (Rattus norvegicus [13]): Not significant; Delta TAO (Rattus norvegicus [4]): Not significant
c1ccc2c(c1)Oc1ccccc1C2Nc1nccs1			Delta pH (Rattus norvegicus [13]): Not significant
C=CCN(CC=C)C1c2ccccc2Oc2ccccc21	1.3		
c1cncc(CNC2c3ccccc3Oc3ccccc32)c1	4.2	94	
c1ccc(NNC2c3ccccc3Oc3ccccc32)cc1			Delta pH (Rattus norvegicus [13]): Not significant
c1cnc(NC2c3ccccc3Oc3ccccc32)nc1		48	Delta pH (Rattus norvegicus [13]): Not significant

Compound	Delta pH (Rattus norvegicus [1])	Delta TAO (Rattus norvegicus [2])	other results
CN(CCc1ccccn1)C1c2ccccc2Oc2ccccc21	5.6	99	ED50 (Rattus norvegicus [7]): Not significant; ED50 (Rattus norvegicus [14]): 4.8 mg/kg
CN(Cc1cccnc1)C1c2ccccc2Oc2ccccc21	3.6	92	
c1ccc2c(c1)Oc1ccccc1C2NCCN1CCOCC1	2.6	47	
CCO/C(C)=N\C1c2ccccc2Oc2ccccc21			Delta pH (Rattus norvegicus [5]): 4.4; Delta TAO (Rattus norvegicus [6]): 97
CC(=N)NC1c2ccccc2Oc2ccccc21	1.1	88	
CCOC(=O)N1CCN(C2c3ccccc3Oc3ccccc32)CC1	2.2		
CN(C1c2ccccc2Oc2ccccc21)C1c2ccccc2Oc2ccccc21		72	Delta pH (Rattus norvegicus [3]): Not significant
c1ccc(CCCNC2c3ccccc3Oc3ccccc32)nc1	5.7	99	
c1ccc2c(c1)Oc1ccccc1C2NC1CN2CCC1CC2 (stereo not given)	2.4	65	
CCN(CCc1ccccn1)C1c2ccccc2Oc2ccccc21	4.3	86	
O=C1CCC(=O)N1C1c2ccccc2Oc2ccccc21			Delta pH (Rattus norvegicus [3]): Not significant; Delta TAO (Rattus norvegicus [4]): Not significant
c1ccc(CCNC2c3ccccc3Oc3ccccc32)nc1	5.9	99	
c1ccc2c(c1)Oc1ccccc1C2N1CCNCC1	5.3	98	
CN(C)CC1CCCCN1C1c2ccccc2Oc2ccccc21 (stereo not given)	5.2	95	
C=CCNC1c2ccccc2Oc2ccccc21	4.4		Delta TAO (Rattus norvegicus [4]): Not significant
CN(C)C1CCN(C2c3ccccc3Oc3ccccc32)CC1	5.8	97	
c1ccc2c(c1)Oc1ccccc1C2NC1=NCCS1	3.6	95	
CN1CCCN(C2c3ccccc3Oc3ccccc32)CC1	4.6	92	
Cc1cc(C)n(C2c3ccccc3Oc3ccccc32)n1			Delta pH (Rattus norvegicus [13]): Not significant; Delta TAO (Rattus norvegicus [4]): Not significant
CC1=NCCN1CCNC1c2ccccc2Oc2ccccc21	3	88	
CN1CCN(C2c3ccccc3Oc3ccccc32)CC1	5.4	97	ED50 (Rattus norvegicus [7]): Not significant; ED50 (Rattus norvegicus [15]): 6.8 mg/kg
CS(=O)(=O)NC1c2ccccc2Oc2ccccc21			Delta pH (Rattus norvegicus [13]): Not significant; Delta TAO (Rattus norvegicus [4]): Not significant
c1ccc(N2CCN(C3c4ccccc4Oc4ccccc43)CC2)nc1			Delta pH (Rattus norvegicus [13]): Not significant; ED50 (Rattus norvegicus [4]): Not significant

Source: ChEMBL document CHEMBL1122278, “Gastric antisecretory 9H-xanthen-9-amines” (1983)
